These results are taken from PubChem BioAssay AID1296 (Columbia University Molecular Screening Center, 2008).

Screen size: about 130,000 compounds; about 1,000 (0.77%) were called active. Inconclusive results (about 1%) are left out.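 The calls were made as follows: active = activation at 2 µM above a set limit, confirmed on inspection of the cell images; inconclusive = above the set limit but not confirmed on image inspection; inactive = the rest.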 Many of the other results were omitted from the sample, so actives are more common in it than they were.

The assay can be described thus: activators of insulin promoter-driven GFP, primary screen, imaging, TRM-6 cells, eGFP reporter, cell count (AID 1296).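 As to activation: share of cells whose green reporter signal exceeds an intensity cutoff.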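 As to normalized cell count: cells counted after 48 h compound exposure.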 The conditions noted are these: at 2 µM; activation: stronger effect = higher value, plate-scaled: unstimulated 0, stimulated control 100; normalized cell count: measured here: cell count (toxicity). A digest of the protocol: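 System – human fetal islet-derived TRM-6 cells with tamoxifen-inducible insulin promoter–eGFP reporter · Amount – 1,000 cells per well · Schedule – overnight tamoxifen, then two-day compound incubation at 37 °C · Detection – high-content imaging of fixed cells with Hoechst nuclear stain · Read-out – percent cells above green-intensity threshold, converted to percent activation versus plate controls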
Consider `CN1/C(=C\C=C2\N=C(c3ccc(F)cc3)OC2=O)C(C)(C)c2ccccc21`, for which the activation is 121% (active) and the normalized cell count was found to be 53.1%.

In the case of `Cc1cccc(NC(=O)C2CC(=O)OC23CCCC3)c1` (stereo unspecified), the activation is 7.14% (inactive) and the normalized cell count turned out to be 75.4%.

As for `COc1ccccc1-c1nc(SC)n[nH]1`, the activation was -5.26% (inactive) and the normalized cell count turned out to be 131%.

On to `CCS(=O)(=O)c1ccc2oc(SCC(=O)N3c4ccccc4CC3C)nc2c1` (stereo unspecified), for which the activation is 457% (active) and the normalized cell count came to 101%.

`O=C(CN1C(=O)NC2(CCCCC2)C1=O)NCCC1=CCCCC1`: the activation was -3.7% (inactive) and the normalized cell count was 86.8%.

In the case of `Cc1ccc2cc3cc(C(=O)N4CCCCCC4)oc3nc2c1`, the activation was 183% (active) and the normalized cell count is 233%.

As to `CC(NC(=O)Nc1ccc2c(c1)OCO2)c1ccncc1` (stereo unspecified), the activation is -5.26% (inactive) and the normalized cell count was found to be 112%.

Turning to `CCCCc1nc(NCc2ccccc2)c(C#N)c2c1CCCC2`, the activation was -3.7% (inactive) and the normalized cell count worked out at 115%.

`COc1cc(OC)cc(-c2nc3ccccc3c(=O)n2NC(=O)c2cccnc2Cl)c1`: the activation is -5.56% (inactive) and the normalized cell count was 107%.

On to `CN1CCC(OC(=O)COc2ccc(Cl)cc2Cl)CC1`, for which the activation was 453% (active) and the normalized cell count was 63.1%.

Take `CC(C)(C)NC(=O)CN(C(=O)c1ccc(Cl)nc1)c1cccc2ccccc12`: the activation is 108% (inactive) and the normalized cell count is 93%.

With `Cc1ccc(NC(=O)c2ccn(C(=O)Nc3ccccc3)n2)c(C)c1`, the activation is 0% (inactive) and the normalized cell count came to 123%.

For `CCOc1nnc(C)c2c(C)n(-c3cccc(Cl)c3)nc12`, the activation was 162% (active) and the normalized cell count was determined as 134%.

As to `CN(c1ccccc1)c1ccc(/C=c2\s/c(=C(/C#N)C(=O)C(C)(C)C)n(Cc3ccco3)c2=O)cc1`, the activation is 178% (active) and the normalized cell count is 74.1%.

As to `Cc1ccccc1OCC(=O)NCC(=O)OCC(=O)c1ccc2ccccc2c1`, the activation was -2.78% (inactive) and the normalized cell count amounted to 105%.

On to `N#CCC(=O)NC(=O)NCC1CC1`, for which the activation was 9.09% (inactive) and the normalized cell count was found to be 118%.

Regarding `Cc1cccc(C(=O)Nc2ccc(CC(=O)O)cc2)c1`, the activation is 226% (inactive) and the normalized cell count was 56.2%.

Turning to `COc1ccc(-c2nc(-c3ccccc3)no2)c(OC)c1`, the activation is 0% (inactive) and the normalized cell count was determined as 103%.

For the molecule `Cc1nn(C)c(Oc2ccccc2)c1[N+](=O)[O-]`, the activation was 7.04% (inactive) and the normalized cell count worked out at 55.2%.

Take `CCN1/C(=C/c2ccc3ccc(C)cc3[n+]2CC)Sc2ccccc21`: the activation was 567% (active) and the normalized cell count worked out at 10.5%.

For `COc1ccc(OC(C)C(=O)Nc2cccnc2)cc1` (stereo unspecified), the activation was -8.57% (inactive) and the normalized cell count was 50%.

Consider `CN=C1S/C(=C\c2ccc(Sc3ccc(Cl)cc3)o2)C(=O)N1C`, for which the activation was -2.7% (inactive) and the normalized cell count turned out to be 43.5%.

Consider `COc1cc(NS(=O)(=O)c2ccc(N=Cc3c(C)[nH]n(-c4ccccc4)c3=O)cc2)nc(OC)n1`, for which the activation is 3.7% (inactive) and the normalized cell count was found to be 98.8%.

With `CCCCOc1ccc(C(=O)NN2CCN(C)CC2)cc1`, the activation is 0% (inactive) and the normalized cell count stood at 149%.

In the case of `CCOC(=O)c1c(NC(=O)c2ccc(Br)o2)sc2c1CCCC2`, the activation was -3.7% (inactive) and the normalized cell count turned out to be 119%.

In the case of `CCS(=O)(=O)Nc1cc(C(=O)OC)ccc1C(=O)OC`, the activation was -6.67% (inactive) and the normalized cell count was 104%.

In the case of `Cn1c(SCC(=O)N2CCCc3ccccc32)nc2ccccc2c1=O`, the activation was 57.1% (inactive) and the normalized cell count turned out to be 100%.

With `CC(C)C(C)(C#N)NC(=O)CSc1nncn1-c1ccccc1` (stereo unspecified), the activation was -7.14% (inactive) and the normalized cell count is 91.1%.

As to `CSCCC(=O)N1CCCC(CNC(=O)c2ccccc2Cl)C1` (stereo unspecified), the activation is 7.14% (inactive) and the normalized cell count worked out at 83%.

Consider `O=C(Nc1ccncc1)c1c(F)cccc1F`, for which the activation is -5.26% (inactive) and the normalized cell count is 90.9%.

As to `COc1ccc(OC)c(CNC(=O)c2cc(=O)[nH]c3ccc(S(=O)(=O)N4CCCC4)cc23)c1`, the activation is 0% (inactive) and the normalized cell count is 73.7%.

On to `COc1cc(NC(=O)CSc2nnc3ccc(-c4ccncc4)nn23)cc(OC)c1`, for which the activation is -5.26% (inactive) and the normalized cell count came out at 108%.

For the molecule `Cn1cccc1-c1nc2ccccc2n1C`, the activation is 300% (active) and the normalized cell count was determined as 75.7%.

As to `COC(=O)c1ccc(NC(=O)CSc2nnc(CNc3ccc(OC)cc3)n2C)cc1`, the activation was 0% (inactive) and the normalized cell count is 125%.

For `CSCc1ccc(C(=O)Nc2cc(C)cc(C)c2)cc1`, the activation is -9.09% (inactive) and the normalized cell count turned out to be 139%.

`COc1ccc(C)cc1Nc1nc(-c2c(C)[nH]c3ccccc23)cs1`: the activation is -3.7% (inactive) and the normalized cell count turned out to be 68.8%.

`CC1C/C(=N/NC(=O)c2cccs2)CC(C)(C)C1` (stereo unspecified): the activation was 7.25% (inactive) and the normalized cell count stood at 112%.

Consider `Cc1nc(SCc2ccc(F)cc2)c([N+](=O)[O-])[nH]1`, for which the activation was 9.09% (inactive) and the normalized cell count is 97.3%.

For `COC(=O)c1ccc(COC(=O)c2c(C)nn(Cc3ccccc3Cl)c2Cl)o1`, the activation was 5.26% (inactive) and the normalized cell count is 164%.

For `C=CCc1cccc2cc(C(=O)OCC)c(=O)oc12`, the activation is 7.14% (inactive) and the normalized cell count was 70.6%.

Take `CC(Sc1nncn1C)C(=O)Nc1cc(C(F)(F)F)ccc1N1CCOCC1` (stereo unspecified): the activation is 0% (inactive) and the normalized cell count is 135%.

For `Cc1ccc(S(=O)(=O)N(CC(=O)N2CCc3ccccc3C2)c2cccc(Cl)c2)cc1`, the activation is 5% (inactive) and the normalized cell count is 94.9%.

In the case of `CCC(C)(C(=O)NC1CCCCC1)N(C)C(=O)c1ccc2c(c1)OCO2` (stereo unspecified), the activation is 8.57% (inactive) and the normalized cell count came to 95.1%.
